Source: article PMC9087257 (The Journal of International Medical Research, 2022)

Tests used:
TRKA = TRKA (Homo sapiens, UniProt P04629); assay: ELISA kinase assay, TRKA; format: biochemical
Summary of the method: (§1)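 Tyrosine kinase ELISA: ATP in kinase reaction buffer, then test compound diluted in DMSO (DMSO as negative control). Reaction started by adding purified kinase and incubated 1 h at 37°C. Plate washed three times with 1 mM PBS (pH 7.5), then HRP-conjugated goat anti-mouse IgG added for 30 min at 37°C. Washed again and read by spectrophotometer.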

NCI-H460 cells [1] = assay: Wound healing assay; format: cell-based; conditions: 75 nM, 150 nM and 300 nM, 48 h
HCC-44 cells = assay: MTT cell viability assay, HCC-44; format: cell-based; conditions: for antiproliferative efficacy against HCC-44 cells: 48 h, MTT
Summary of the method: (§2)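 MTT viability: cells grown in RPMI-1640 with 10% FBS and penicillin-streptomycin, seeded in 24-well plates and held 24 h at 37°C, 5% CO2. Test compound added over a range of concentrations: 48 h for the cancer-line panel; three treatment durations for NCI-H460, NCI-H3122, HCC-44 and BEAS2B. MTT added for 2 h at 37°C, formazan dissolved in DMSO with 30 min shaking, absorbance read. Mean ± SEM.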

EGFR = EGFR (Homo sapiens, UniProt P00533); assay: ELISA kinase assay, EGFR; format: biochemical
Summary of the method: as §1

[2] = MTT cytotoxicity against normal cells BEAS2B; format: cell-based; conditions: human, BEAS2B cells (normal human epithelium cells)
Summary of the method: as §2

NCI-H460 cells [3] = assay: Transwell migration assay; format: cell-based; conditions: 48 h
Summary of the method: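 Transwell migration with NCI-H460 cells, at three test-compound concentrations. Cells seeded in the upper chamber in serum-free RPMI-1640; lower chamber held RPMI-1640 with 10% FBS. After 48 h at 37°C, 5% CO2, cells were fixed and haematoxylin-stained, and migrated cells were counted.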

N-cadherin = assay: Western blotting, N-cadherin level; format: cell-based; conditions: NCI-H460 cells, 48 h, Western blot
Summary of the method: (§3)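 Western blot: NCI-H460 cells treated 48 h with three test-compound concentrations; 5 × 10^6 cells lysed in RIPA, run on SDS-PAGE and transferred to PVDF. Membranes blocked in 5% defatted milk. Anti-E-cadherin or anti-N-cadherin (1:10000) at 4°C for 12 h; anti-GAPDH (1:50000) 2 h at 25°C as internal control. ECL detection; bands quantified against the control group; mean ± SEM.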

FGFR1 = FGFR1 (Homo sapiens, UniProt P11362); assay: ELISA kinase assay, FGFR1; format: biochemical
Summary of the method: as §1

NCI-H3122 cells = assay: MTT cell viability assay, NCI-H3122; format: cell-based; conditions: Homo sapiens, NCI-H3122, read-out: IC50 against NCI-H3122 cells
Summary of the method: as §2

PDGFRα = PDGFRα (Homo sapiens, UniProt P16234); assay: ELISA kinase assay, PDGFRα; format: biochemical
Summary of the method: as §1

c-Met kinase = c-Met kinase (Homo sapiens, UniProt P08581); assay: ELISA kinase assay, c-Met; format: biochemical
NCI-H460 cells [4] = assay: MTT cell viability assay, NCI-H460; format: cell-based; conditions: Homo sapiens, NCI-H460, read-out: IC50 against NCI-H460 cells
Summary of the method: as §2

ALK = ALK (Homo sapiens, UniProt Q9UM73); assay: ELISA kinase assay, ALK; format: biochemical
Summary of the method: as §1

[5] = test system: TE-11, SK-BR-3, HO-8910, QGY-7701, SHG-44, HCC-44, COLO-320, SH-SY5Y and SW579 cells; assay: MTT cell viability, panel of nine cancer cell lines; format: cell-based; conditions: 48 h
NCI-H460 xenograft = NCI-H460 xenograft study; format: in vivo, BALB/c nude mice
Summary of the method: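 BALB/c nude mice (4 weeks, 18–21 g) carried NCI-H460 xenografts and were housed at 26–28°C on a 13 h/11 h light cycle. At tumour volume 100 mm3, mice were randomised, 5 per group, to water vehicle or 50 mg/kg test compound intragastrically every 3 days for 16 days. Tumours were then excised and weighed; heart, liver, spleen, lung and kidney taken for H&E.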

E-cadherin = assay: Western blotting, E-cadherin level; format: cell-based; conditions: NCI-H460 cells, 48 h, Western blot
Summary of the method: as §3

TRKA, sequence (P04629 33-796): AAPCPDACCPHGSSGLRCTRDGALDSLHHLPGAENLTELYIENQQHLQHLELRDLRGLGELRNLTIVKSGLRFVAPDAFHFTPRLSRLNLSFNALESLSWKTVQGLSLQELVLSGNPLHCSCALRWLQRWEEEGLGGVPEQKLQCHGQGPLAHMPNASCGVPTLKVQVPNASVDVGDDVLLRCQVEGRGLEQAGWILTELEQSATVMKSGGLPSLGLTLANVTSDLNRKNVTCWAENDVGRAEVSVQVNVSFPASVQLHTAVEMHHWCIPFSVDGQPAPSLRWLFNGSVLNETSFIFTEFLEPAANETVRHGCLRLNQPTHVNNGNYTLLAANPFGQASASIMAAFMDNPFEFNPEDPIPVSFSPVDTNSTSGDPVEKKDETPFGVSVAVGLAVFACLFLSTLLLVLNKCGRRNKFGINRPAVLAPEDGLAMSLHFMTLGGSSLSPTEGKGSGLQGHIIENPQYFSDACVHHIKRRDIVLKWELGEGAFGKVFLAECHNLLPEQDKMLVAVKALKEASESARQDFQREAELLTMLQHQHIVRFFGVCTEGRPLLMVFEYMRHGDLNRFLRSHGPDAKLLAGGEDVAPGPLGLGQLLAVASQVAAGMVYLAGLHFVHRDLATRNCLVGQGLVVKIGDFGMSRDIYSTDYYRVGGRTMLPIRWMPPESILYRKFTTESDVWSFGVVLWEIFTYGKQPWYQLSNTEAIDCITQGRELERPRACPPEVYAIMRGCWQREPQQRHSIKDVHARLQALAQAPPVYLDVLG
PDGFRα, sequence (P16234 24-1089): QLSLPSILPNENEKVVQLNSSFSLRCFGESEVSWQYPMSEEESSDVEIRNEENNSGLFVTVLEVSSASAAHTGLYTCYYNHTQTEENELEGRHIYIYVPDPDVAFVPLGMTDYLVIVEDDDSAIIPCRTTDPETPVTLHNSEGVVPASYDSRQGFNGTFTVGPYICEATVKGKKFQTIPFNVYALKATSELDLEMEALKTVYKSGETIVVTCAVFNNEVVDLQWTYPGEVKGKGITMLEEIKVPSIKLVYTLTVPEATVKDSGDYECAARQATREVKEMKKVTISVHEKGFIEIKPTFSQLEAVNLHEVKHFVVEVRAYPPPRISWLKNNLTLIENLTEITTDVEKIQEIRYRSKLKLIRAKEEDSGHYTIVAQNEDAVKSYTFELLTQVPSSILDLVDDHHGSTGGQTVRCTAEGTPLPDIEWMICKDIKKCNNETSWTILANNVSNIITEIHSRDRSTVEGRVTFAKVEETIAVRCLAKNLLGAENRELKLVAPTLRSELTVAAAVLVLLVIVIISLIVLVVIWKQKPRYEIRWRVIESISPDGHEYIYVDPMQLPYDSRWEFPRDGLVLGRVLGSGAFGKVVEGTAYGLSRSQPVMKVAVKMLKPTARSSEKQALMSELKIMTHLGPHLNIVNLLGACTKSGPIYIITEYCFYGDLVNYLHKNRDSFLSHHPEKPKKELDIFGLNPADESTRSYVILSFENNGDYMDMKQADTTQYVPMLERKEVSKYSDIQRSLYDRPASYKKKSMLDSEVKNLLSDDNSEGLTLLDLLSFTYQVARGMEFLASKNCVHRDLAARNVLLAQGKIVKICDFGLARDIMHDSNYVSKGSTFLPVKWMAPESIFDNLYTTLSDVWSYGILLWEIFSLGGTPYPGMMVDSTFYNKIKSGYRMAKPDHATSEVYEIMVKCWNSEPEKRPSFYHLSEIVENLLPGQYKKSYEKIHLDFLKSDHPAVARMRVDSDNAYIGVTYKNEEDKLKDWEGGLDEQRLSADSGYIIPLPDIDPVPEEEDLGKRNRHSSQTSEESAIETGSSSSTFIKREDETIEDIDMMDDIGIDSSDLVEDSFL
c-Met kinase, sequence (P08581 25-1390): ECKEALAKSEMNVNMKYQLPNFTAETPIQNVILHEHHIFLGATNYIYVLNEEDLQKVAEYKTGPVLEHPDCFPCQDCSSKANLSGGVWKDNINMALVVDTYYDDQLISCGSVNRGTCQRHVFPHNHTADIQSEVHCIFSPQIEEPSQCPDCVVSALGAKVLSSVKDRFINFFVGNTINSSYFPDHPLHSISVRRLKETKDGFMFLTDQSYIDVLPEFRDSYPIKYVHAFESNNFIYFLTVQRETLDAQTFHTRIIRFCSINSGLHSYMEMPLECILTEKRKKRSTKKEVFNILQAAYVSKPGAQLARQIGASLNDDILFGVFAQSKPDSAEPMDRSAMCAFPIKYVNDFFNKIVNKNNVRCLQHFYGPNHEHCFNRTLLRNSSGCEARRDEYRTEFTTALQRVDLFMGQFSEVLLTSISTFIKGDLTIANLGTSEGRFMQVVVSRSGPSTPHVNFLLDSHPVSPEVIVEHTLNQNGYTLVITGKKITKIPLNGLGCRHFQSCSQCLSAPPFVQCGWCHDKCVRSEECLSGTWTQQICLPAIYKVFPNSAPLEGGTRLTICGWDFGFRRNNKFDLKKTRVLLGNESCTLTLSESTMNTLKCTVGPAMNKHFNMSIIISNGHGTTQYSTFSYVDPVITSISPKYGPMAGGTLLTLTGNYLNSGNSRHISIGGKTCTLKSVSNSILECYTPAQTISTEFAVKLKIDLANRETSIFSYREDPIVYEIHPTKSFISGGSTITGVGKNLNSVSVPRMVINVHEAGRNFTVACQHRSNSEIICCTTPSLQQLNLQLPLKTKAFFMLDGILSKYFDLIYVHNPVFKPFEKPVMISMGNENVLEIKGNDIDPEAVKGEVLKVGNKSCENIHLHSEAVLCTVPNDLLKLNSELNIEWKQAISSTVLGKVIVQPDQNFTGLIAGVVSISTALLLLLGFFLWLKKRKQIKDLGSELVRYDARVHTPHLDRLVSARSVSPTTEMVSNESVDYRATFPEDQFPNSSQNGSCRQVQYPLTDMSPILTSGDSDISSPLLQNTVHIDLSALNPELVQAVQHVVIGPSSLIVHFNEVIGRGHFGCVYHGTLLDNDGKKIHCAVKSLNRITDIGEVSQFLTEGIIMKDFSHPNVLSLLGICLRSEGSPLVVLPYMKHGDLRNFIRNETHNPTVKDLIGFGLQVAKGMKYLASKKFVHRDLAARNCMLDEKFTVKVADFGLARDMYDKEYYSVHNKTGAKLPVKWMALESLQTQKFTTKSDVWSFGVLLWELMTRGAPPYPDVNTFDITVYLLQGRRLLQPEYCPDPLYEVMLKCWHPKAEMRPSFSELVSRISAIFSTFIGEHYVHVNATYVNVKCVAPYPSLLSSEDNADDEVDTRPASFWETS
FGFR1, sequence (P11362 22-822): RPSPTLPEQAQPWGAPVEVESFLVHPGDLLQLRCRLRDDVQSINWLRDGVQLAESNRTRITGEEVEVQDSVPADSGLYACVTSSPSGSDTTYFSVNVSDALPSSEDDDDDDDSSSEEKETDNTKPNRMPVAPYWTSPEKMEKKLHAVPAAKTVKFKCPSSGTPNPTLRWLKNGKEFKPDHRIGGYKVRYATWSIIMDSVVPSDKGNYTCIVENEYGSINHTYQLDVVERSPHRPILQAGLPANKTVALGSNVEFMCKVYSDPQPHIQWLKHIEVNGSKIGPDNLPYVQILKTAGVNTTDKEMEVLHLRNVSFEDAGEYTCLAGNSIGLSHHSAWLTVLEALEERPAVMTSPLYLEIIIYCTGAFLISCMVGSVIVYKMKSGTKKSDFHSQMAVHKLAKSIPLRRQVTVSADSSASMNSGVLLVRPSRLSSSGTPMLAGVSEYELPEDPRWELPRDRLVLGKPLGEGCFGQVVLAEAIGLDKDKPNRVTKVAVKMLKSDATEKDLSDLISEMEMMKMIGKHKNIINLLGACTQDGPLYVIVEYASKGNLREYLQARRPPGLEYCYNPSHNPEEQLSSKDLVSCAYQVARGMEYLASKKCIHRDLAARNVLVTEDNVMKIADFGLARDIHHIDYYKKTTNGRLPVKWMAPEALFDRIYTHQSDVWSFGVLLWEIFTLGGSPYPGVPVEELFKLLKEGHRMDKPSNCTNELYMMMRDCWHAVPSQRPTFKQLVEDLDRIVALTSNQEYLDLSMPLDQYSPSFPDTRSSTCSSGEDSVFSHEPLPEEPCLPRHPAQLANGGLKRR

IC50 (TRKA): > 1500 nM | IC50 (HCC-44 cells; Homo sapiens, HCC44, read-out: IC50 against HCC-44 cells): 2060 nM | IC50 (EGFR): > 1500 nM | IC50 (FGFR1): > 1500 nM | IC50 (NCI-H3122 cells): 1170 nM | IC50 (PDGFRα): > 1500 nM | IC50 (c-Met kinase): 27.96 ± 0.14 nM | IC50 (NCI-H460 cells [4]): 150 nM | IC50 (ALK): > 1500 nM
SMILES: O=C(/C=C/c1ccc(Br)cc1)c1ccc(OCCCSc2nncs2)cc1 [ZW97, (E)-1-(4-(3-((1,3,4-thiadiazol-2-yl)thio)propoxy)phenyl)-3-(4-bromophenyl)prop-2-en-1-one]
wound healing (NCI-H460 cells [1]): inhibited the wound healing in a concentration dependent manner | antiproliferative efficacy against HCC-44 cells (HCC-44 cells; 4 μM): approximately 65.7% | antiproliferative efficacy against HCC-44 cells (HCC-44 cells; 8 μM): ~88.3% | IC50 [2]: > 64 µM | cell migration (transwell) (NCI-H460 cells [3]): hindered NCI-H460 cell migration | level of N-cadherin (N-cadherin): downregulated | antiproliferative activity in nine cancer cell lines [5]: antiproliferative activity against all nine cancer cell lines | subcutaneous tumour growth (NCI-H460 xenograft; 50 mg/kg intragastric for 16 days): suppressed NCI-H460 subcutaneous tumour growth | mouse body weight (NCI-H460 xenograft; 50 mg/kg intragastric for 16 days, compared with control): did not significantly decrease the mouse body weight | inhibitory rate (tumour weight) (NCI-H460 xenograft; day 16, 50 mg/kg intragastric once every 3 days, versus vehicle group): 61.58% | level of E-cadherin (E-cadherin): upregulated
